# In publication PMC11235002 (BMJ Oncology, 2024):
# Marks after values point to notes of the source that are not given here.
# What was measured:
# [1] = test system: advanced or metastatic solid tumours; assay: Antitumour activity per RECIST v1.1; format: in vivo, human
# Method in brief: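 Part 1a monotherapy dose escalation used a standard 3+3 design, with 8 dose levels from 50 mg to 1000 mg. The test compound was given orally twice daily as tablet or capsule on days 1–28 of 28-day cycles. BOR, ORR and PFS followed RECIST v1.1, with confirmed responses unless stated otherwise. Response-evaluable patients had ≥1 dose, a baseline scan and ≥1 postbaseline scan, or qualifying discontinuation.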
# urea cycle = assay: Urea cycle inhibition monitored via orotic acid levels; format: in vivo, human
# T-cell = details: in vitro; cited from earlier work
# syngeneic mouse models = details: multiple syngeneic mouse models; cited from earlier work
# [2] = monotherapy dose escalation Part 1a total (n=25)
# [3] = monotherapy dose escalation Part 1a total (n=30)
# [4] = monotherapy dose expansion Part 2 total (n=73)
# [5] = monotherapy dose expansion Part 2 total (n=77)
compound,measurement,setting,value
C[C@H](N)C(=O)N1C[C@H](CCCB(O)O)[C@](N)(C(=O)O)C1 [INCB001158],confirmed partial response,"[1]; monotherapy 100 mg two times per day, Part 2 (n=73), one patient, urothelial cancer",1.4%
same,objective response,[1]; monotherapy dose escalation Part 1a (n=25),No patient in the monotherapy cohort had an objective response
same,BOR of stable disease,"[1]; monotherapy dose escalation Part 1a (n=25), five patients",20.0%
same,BOR: CR,[1]; [2],0 n (%)
same,BOR: NE,[1]; [2],1 (4.0) n (%)
same,BOR: PD,[1]; [2],19 (76.0) n (%)
same,BOR: PR,[1]; [2],0 n (%)
same,BOR: SD,[1]; [2],5 (20.0) n (%)
same,ORR,[1]; [2],0 (0 to 13.7) n (%) (95% CI)
same,PFS events,[1]; [3],21 (70.0) n (%)
same,"PFS, median (95% CI)",[1]; [3],1.8 (1.8 to 1.9) mo
same,BOR: CR,[1]; [4],0 n (%)
same,BOR: Missing,[1]; [4],10 (13.7) n (%)
same,BOR: NE,[1]; [4],3 (4.1) n (%)
same,BOR: PD,[1]; [4],37 (50.7) n (%)
same,BOR: SD,[1]; [4],22 (30.1) n (%)
same,ORR,[1]; [4],1 (1.4) (0 to 7.4) n (%) (95% CI)
same,BOR: PR,"[1]; monotherapy dose expansion Part 2 total (n=73), well-differentiated urothelial cancer",1 (1.4)† n (%)
same,PFS events,[1]; [5],58 (75.3) n (%)
same,"PFS, median (95% CI)",[1]; [5],1.9 (1.8 to 2.1) mo
same,orotic acid levels,"urea cycle; 150 mg two times per day, highest dose level tested, no symptomatic nor clinically significant urea cycle inhibition",apparent increase in orotic acid levels
same,patients with urinary orotic acid levels >10× the upper limit of normal,"urea cycle; monotherapy, all asymptomatic",four
same,T-cell immunosuppression,T-cell,reversed T-cell immunosuppression in vitro
same,tumour growth,syngeneic mouse models,reduced tumour growth
